Series [1] can be described thus: Inhibition of recombinant HIV1 HXB2 reverse transcriptase RDDP activity assessed as reduction in biotin/digoxin-dU incorporation into polirA-oligodU template primer measured after 30 mins by ELISA. Further details: species or system HIV-1 M:B_HXB2R. In a few lines: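 Purified recombinant HIV-1 RT (HXB2 clone), 3 U, incubated with compounds over a concentration range and poly(rA)-oligo(dU). Biotin- and digoxin-labelled dU (equimolar) incorporated at 37 °C for 30 min, stopped with 0.5 M EDTA. Product captured on streptavidin-coated plates and detected with peroxidase-tagged anti-digoxin antibody. Absorbance read at 570 nm against 690 nm reference. IC50 from linear regression of dose-response curves.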
In general terms: In an ELISA, binding on a coated surface is turned into a signal by an enzyme label.

The nature of series [2]: Cytotoxicity against human PBMC assessed as reduction in cell viability after 72 hrs by XTT assay. Type of series: tissue-based. In a few lines:
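Primary human PBMCs, 2×10^4 cells/well, exposed to compounds at several concentrations for 72 h. XTT (5 mg/mL) with 0.01 % PMS in DMEM then added for 4 h at 37 °C. Absorbance read at 492 and 620 nm. CC50 obtained by linear regression of dose-response curves.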
In general terms: Formazan colour is commonly taken as a measure of viable cells.

Series [3] is described as follows: Protection index, ratio of azidothymidine CC50 to test compound CC50 for human PBMC. Format: ADME, tissue-based. To be noted: read-out: PI.
The test system of series [4] is HIV1 HXB2 reverse transcriptase RDDP activity. The series can be described thus: Selectivity index, ratio of CC50 for human PBMC to IC50 for inhibition of recombinant HIV1 HXB2 reverse transcriptase RDDP activity. Format: toxicity. To be noted: read-out: Ratio CC50/IC50.

Data on 22 molecules can be found in ChEMBL document CHEMBL4765283, “Design, synthesis, in vitro and in silico studies of novel 4-oxoquinoline ribonucleoside derivatives as HIV-1 reverse transcriptase inhibitors” (Eur J Med Chem, 2020).

The term IC50 denotes the concentration needed to halve the response being measured. Broadly, the CC50 is the concentration that lowers cell viability or growth by half.

SMILES strings stand for the structures.

For `O=C(OC[C@H]1O[C@@H](n2cc(C(=O)NCc3ccc(Cl)cc3)c(=O)c3cc(F)ccc32)[C@H](OC(=O)c2ccccc2)[C@@H]1OC(=O)c1ccccc1)c1ccccc1`, the concentration for half-maximal inhibition (IC50) in series [1] worked out at 2.8 µM. For the same molecule, in series [2], the CC50 at 72 h was above 1000 µM. The selectivity ratio in series [3] is above 10.

Regarding `O=C(OC[C@H]1O[C@@H](n2cc(C(=O)NCc3ccc(Cl)cc3)c(=O)c3cc(Cl)ccc32)[C@H](OC(=O)c2ccccc2)[C@@H]1OC(=O)c1ccccc1)c1ccccc1`, the IC50 in series [1] stood at 8.8 µM. Also, the CC50 at 72 h in series [2] was above 1000 µM. In addition, the selectivity ratio in series [3] is above 10.

In the case of `O=C(NCc1ccc(Cl)cc1)c1cn([C@@H]2O[C@H](CO)[C@@H](O)[C@H]2O)c2ccccc2c1=O`, in series [1], the IC50 came out at 29.2 µM. The CC50 at 72 h in series [2] is above 1000 µM. The selectivity ratio in series [3] was above 10.

Take `O=C(Nc1ccc(Cl)cc1)c1cn([C@@H]2O[C@H](CO)[C@@H](O)[C@H]2O)c2ccc(Cl)cc2c1=O`: the half-inhibitory concentration (IC50) in series [1] was determined as 8 µM. In addition, the CC50 at 72 h in series [2] was above 1000 µM. Moreover, in series [3], the selectivity ratio was above 10.

`O=C(OC[C@H]1O[C@@H](n2cc(C(=O)NCc3ccc(Cl)cc3)c(=O)c3cc(C(F)(F)F)ccc32)[C@H](OC(=O)c2ccccc2)[C@@H]1OC(=O)c1ccccc1)c1ccccc1`: the IC50 in series [1] is 2.9 µM. In addition, in series [2], the half-maximal cytotoxic concentration (CC50) at 72 h was above 1000 µM. Also, the selectivity ratio in series [3] was above 10.

With `O=C(NCc1ccc(Cl)cc1)c1cn([C@@H]2O[C@H](CO)[C@@H](O)[C@H]2O)c2ccc(C(F)(F)F)cc2c1=O`, the IC50 in series [1] is 3.9 µM. Further, the CC50 at 72 h in series [2] was above 1000 µM. The selectivity ratio in series [3] was above 10.

For `O=C(NC1CCCCC1)c1cn([C@@H]2O[C@H](CO)[C@@H](O)[C@H]2O)c2ccc(Cl)cc2c1=O`, the IC50 in series [1] was 22.4 µM. Also, the CC50 at 72 h in series [2] is above 1000 µM. Also, the selectivity ratio in series [3] was above 10.

Turning to `COc1ccc(NC(=O)c2cn([C@@H]3O[C@H](COC(=O)c4ccccc4)[C@@H](OC(=O)c4ccccc4)[C@H]3OC(=O)c3ccccc3)c3ccc(Cl)cc3c2=O)cc1`, the IC50 in series [1] is 6.8 µM. The CC50 at 72 h in series [2] is above 1000 µM. In series [3], the selectivity ratio is above 10.

`Cc1ccc2c(c1)c(=O)c(C(=O)NCc1ccc(Cl)cc1)cn2[C@@H]1O[C@H](COC(=O)c2ccccc2)[C@@H](OC(=O)c2ccccc2)[C@H]1OC(=O)c1ccccc1`: the IC50 in series [1] was 1.6 µM. Besides, in series [2], the CC50 at 72 h was determined as 1390 µM. The selectivity ratio in series [4] is 830; in series [3] it was above 10.

Regarding `O=C(OC[C@H]1O[C@@H](n2cc(C(=O)NC3CCCCC3)c(=O)c3cc(Cl)ccc32)[C@H](OC(=O)c2ccccc2)[C@@H]1OC(=O)c1ccccc1)c1ccccc1`, the IC50 in series [1] came out at 8.6 µM. Moreover, the CC50 at 72 h in series [2] is above 1000 µM. In addition, the selectivity ratio in series [3] was above 10.

As for `Cc1ccc2c(c1)c(=O)c(C(=O)NCc1ccc(Cl)cc1)cn2[C@@H]1O[C@H](CO)[C@@H](O)[C@H]1O`, the IC50 in series [1] was found to be 4.3 µM. In addition, in series [2], the CC50 at 72 h was above 1000 µM. Also, in series [3], the selectivity ratio was above 10.

With `Cc1ccc(NC(=O)c2cn([C@@H]3O[C@H](COC(=O)c4ccccc4)[C@@H](OC(=O)c4ccccc4)[C@H]3OC(=O)c3ccccc3)c3ccc(Cl)cc3c2=O)cc1`, in series [1], the 50% inhibitory concentration (IC50) is 16.6 µM. In series [2], the CC50 at 72 h is above 1000 µM. Further, the selectivity ratio in series [3] is above 10.

Turning to `O=C(OC[C@H]1O[C@@H](n2cc(C(=O)Nc3ccc(F)cc3)c(=O)c3cc(Cl)ccc32)[C@H](OC(=O)c2ccccc2)[C@@H]1OC(=O)c1ccccc1)c1ccccc1`, the concentration for half-maximal inhibition (IC50) in series [1] worked out at 7.3 µM. In addition, in series [2], the CC50 at 72 h is above 1000 µM. Moreover, in series [3], the selectivity ratio was above 10.

Turning to `O=C(Nc1ccccc1)c1cn([C@@H]2O[C@H](CO)[C@@H](O)[C@H]2O)c2ccc(Cl)cc2c1=O`, the IC50 in series [1] is 2.6 µM. Also, the CC50 at 72 h in series [2] was above 1000 µM. Besides, the selectivity ratio in series [3] is above 10.

Regarding `O=C(OC[C@H]1O[C@@H](n2cc(C(=O)Nc3ccccc3)c(=O)c3cc(Cl)ccc32)[C@H](OC(=O)c2ccccc2)[C@@H]1OC(=O)c1ccccc1)c1ccccc1`, the IC50 in series [1] was found to be 19.5 µM. Moreover, the CC50 at 72 h in series [2] is above 1000 µM. Besides, the selectivity ratio in series [3] was above 10.

Regarding `O=C(OC[C@H]1O[C@@H](n2cc(C(=O)NCc3ccc(Cl)cc3)c(=O)c3ccccc32)[C@H](OC(=O)c2ccccc2)[C@@H]1OC(=O)c1ccccc1)c1ccccc1`, in series [1], the IC50 is 1.4 µM. In addition, the CC50 at 72 h in series [2] was found to be 1490 µM. Also, the selectivity ratio is 998 in series [4] and above 10 in series [3].

Regarding `O=C(NCc1ccc(Cl)cc1)c1cn([C@@H]2O[C@H](CO)[C@@H](O)[C@H]2O)c2ccc(Cl)cc2c1=O`, the half-maximal inhibitory concentration (IC50) in series [1] was found to be 18.4 µM. For the same molecule, the CC50 at 72 h in series [2] is above 1000 µM. For the same molecule, the selectivity ratio in series [3] is above 10.

Turning to `O=C(NCc1ccc(Cl)cc1)c1cn([C@@H]2O[C@H](CO)[C@@H](O)[C@H]2O)c2ccc(F)cc2c1=O`, the IC50 in series [1] amounted to 3.9 µM. Besides, the CC50 at 72 h in series [2] is above 1000 µM. The selectivity ratio in series [3] was above 10.

With `O=C(Nc1ccc(F)cc1)c1cn([C@@H]2O[C@H](CO)[C@@H](O)[C@H]2O)c2ccc(Cl)cc2c1=O`, the IC50 in series [1] came out at 5.8 µM. Further, in series [2], the CC50 at 72 h was above 1000 µM. In addition, the selectivity ratio in series [3] was above 10.

Turning to `O=C(OC[C@H]1O[C@@H](n2cc(C(=O)Nc3ccc(Cl)cc3)c(=O)c3cc(Cl)ccc32)[C@H](OC(=O)c2ccccc2)[C@@H]1OC(=O)c1ccccc1)c1ccccc1`, the IC50 in series [1] was 9.9 µM. In series [2], the CC50 at 72 h is above 1000 µM. Moreover, the selectivity ratio in series [3] is above 10.

`COc1ccc(NC(=O)c2cn([C@@H]3O[C@H](CO)[C@@H](O)[C@H]3O)c3ccc(Cl)cc3c2=O)cc1`: in series [1], the half-inhibitory concentration (IC50) came out at 3.4 µM. Besides, in series [2], the CC50 at 72 h is above 1000 µM. In addition, in series [3], the selectivity ratio was above 10.

As for `Cc1cn([C@H]2C[C@H](N=[N+]=[N-])[C@@H](CO)O2)c(=O)[nH]c1=O` [ZIDOVUDINE], the IC50 in series [1] was determined as 0.05 µM. Also, the half-maximal cytotoxic concentration (CC50) at 72 h in series [2] was found to be 126 µM.
